ChEMBL document CHEMBL1137180, “Synthesis and structure-activity relationship of a novel sulfone series of TNF-alpha converting enzyme inhibitors” (Bioorg Med Chem Lett, 2004)

Key:
Caco-2 [1] = assay: Permeability action in Caco-2 cells; format: functional, Homo sapiens
[2] = target: Disintegrin and metalloproteinase domain-containing protein 17 (Sus scrofa, UniProt O77636); assay: Inhibition of porcine Tumor necrosis factor- alpha converting enzyme (TACE, ADAM17)
[3] = target: Matrix metalloproteinase-9 (Homo sapiens, UniProt P14780); assay: Inhibition of Matrix metalloprotease-9 (MMP-9)
Chain of Matrix metalloproteinase-9 (P14780 whole entry): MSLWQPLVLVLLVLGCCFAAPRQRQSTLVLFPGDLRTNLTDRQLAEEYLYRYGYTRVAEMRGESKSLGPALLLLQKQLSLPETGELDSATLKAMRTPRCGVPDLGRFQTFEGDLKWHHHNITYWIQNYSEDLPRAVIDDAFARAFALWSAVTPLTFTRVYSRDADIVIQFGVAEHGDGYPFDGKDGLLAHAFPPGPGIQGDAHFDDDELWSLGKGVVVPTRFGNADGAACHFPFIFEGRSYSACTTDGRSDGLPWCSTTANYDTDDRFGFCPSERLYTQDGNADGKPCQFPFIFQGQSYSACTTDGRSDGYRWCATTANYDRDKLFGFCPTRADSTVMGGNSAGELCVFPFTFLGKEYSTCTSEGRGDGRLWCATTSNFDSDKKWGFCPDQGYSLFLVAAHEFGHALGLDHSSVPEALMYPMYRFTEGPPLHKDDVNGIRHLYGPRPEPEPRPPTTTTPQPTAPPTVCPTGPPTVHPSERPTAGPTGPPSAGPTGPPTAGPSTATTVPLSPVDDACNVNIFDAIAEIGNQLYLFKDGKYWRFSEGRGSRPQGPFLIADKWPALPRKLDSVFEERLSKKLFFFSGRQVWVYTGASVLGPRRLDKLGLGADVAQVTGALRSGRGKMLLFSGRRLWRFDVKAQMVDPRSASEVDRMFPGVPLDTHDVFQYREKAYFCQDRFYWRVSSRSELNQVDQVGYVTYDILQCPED
Summary of the method: (§1)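 Inhibition is reported as Ki (nM) against each isolated MMP. Each value comes from a single determination, with no replicates.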

[4] = target: 72 kDa type IV collagenase (Homo sapiens, UniProt P08253); assay: inhibition of Matrix metalloprotease-2 (MMP-2); summary of the method: as §1
Chain of 72 kDa type IV collagenase (P08253 whole entry): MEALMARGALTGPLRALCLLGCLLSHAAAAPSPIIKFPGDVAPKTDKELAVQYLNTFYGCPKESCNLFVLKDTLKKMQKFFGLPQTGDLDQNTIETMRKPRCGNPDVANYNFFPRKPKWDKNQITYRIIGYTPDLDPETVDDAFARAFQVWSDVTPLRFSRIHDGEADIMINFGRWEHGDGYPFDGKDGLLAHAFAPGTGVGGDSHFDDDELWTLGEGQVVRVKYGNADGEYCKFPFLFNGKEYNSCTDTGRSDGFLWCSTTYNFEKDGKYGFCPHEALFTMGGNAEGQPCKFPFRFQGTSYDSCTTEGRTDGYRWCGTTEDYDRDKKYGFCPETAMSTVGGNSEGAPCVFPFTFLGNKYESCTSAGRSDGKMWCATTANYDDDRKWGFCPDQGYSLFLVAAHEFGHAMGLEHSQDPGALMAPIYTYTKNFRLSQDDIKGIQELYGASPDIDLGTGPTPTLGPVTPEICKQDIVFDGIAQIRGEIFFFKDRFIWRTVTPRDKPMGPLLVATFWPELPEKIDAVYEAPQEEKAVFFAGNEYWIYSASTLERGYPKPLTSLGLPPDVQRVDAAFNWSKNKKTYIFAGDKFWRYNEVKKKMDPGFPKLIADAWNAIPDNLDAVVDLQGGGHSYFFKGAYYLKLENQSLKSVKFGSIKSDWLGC

Interstitial collagenase = target: T1, Interstitial collagenase (Homo sapiens, UniProt P03956); assay: Inhibition of Matrix metalloprotease-1 (MMP-1); summary of the method: as §1
T1 sequence (P03956 whole entry): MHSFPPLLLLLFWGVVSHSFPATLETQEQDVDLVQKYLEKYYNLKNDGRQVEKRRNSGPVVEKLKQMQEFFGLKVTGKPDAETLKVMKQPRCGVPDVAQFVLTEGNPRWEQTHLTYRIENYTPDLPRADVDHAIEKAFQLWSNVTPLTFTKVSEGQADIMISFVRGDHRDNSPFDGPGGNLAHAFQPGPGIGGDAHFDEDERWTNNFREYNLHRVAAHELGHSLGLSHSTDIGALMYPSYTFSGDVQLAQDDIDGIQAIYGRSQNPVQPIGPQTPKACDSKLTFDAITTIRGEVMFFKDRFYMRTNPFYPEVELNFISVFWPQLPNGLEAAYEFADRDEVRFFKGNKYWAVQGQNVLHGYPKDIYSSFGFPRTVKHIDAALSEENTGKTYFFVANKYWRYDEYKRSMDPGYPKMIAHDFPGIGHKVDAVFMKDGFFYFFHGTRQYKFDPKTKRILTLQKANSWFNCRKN

Mus musculus [5] = assay: Compound was tested for anti TNF-alpha activity using LPS mouse model at 10 mg/kg p.o.; format: functional; conditions: route oral
[6] = target: Disintegrin and metalloproteinase domain-containing protein 17 (Homo sapiens, UniProt P78536); assay: Effect on TNF-Alpha release in LPS-stimulated human whole blood assay; format: functional, tissue-based
Chain of Disintegrin and metalloproteinase domain-containing protein 17 (Homo sapiens, UniProt P78536) (P78536 whole entry, the tested form may be a part): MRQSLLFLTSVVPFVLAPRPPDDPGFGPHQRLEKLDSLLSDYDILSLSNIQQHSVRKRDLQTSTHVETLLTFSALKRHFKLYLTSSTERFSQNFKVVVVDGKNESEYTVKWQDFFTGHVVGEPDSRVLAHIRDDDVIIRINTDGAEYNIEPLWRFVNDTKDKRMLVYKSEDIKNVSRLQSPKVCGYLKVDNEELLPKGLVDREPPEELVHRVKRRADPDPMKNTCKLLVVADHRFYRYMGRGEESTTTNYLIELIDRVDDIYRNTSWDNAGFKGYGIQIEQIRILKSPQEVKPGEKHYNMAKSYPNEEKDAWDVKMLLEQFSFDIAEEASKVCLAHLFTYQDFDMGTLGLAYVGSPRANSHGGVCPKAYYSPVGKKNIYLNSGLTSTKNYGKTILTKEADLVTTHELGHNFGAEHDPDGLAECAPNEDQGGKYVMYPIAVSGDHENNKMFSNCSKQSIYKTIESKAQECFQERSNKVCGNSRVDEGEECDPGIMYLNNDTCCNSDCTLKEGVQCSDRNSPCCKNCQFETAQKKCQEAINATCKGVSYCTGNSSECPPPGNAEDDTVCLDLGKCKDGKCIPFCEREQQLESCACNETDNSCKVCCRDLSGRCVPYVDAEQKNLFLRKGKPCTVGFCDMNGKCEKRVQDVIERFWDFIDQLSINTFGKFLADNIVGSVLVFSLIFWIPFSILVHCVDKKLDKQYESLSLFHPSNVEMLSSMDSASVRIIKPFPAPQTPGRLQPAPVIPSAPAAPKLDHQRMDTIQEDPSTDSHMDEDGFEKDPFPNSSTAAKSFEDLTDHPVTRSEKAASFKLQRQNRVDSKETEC

Collagenase 3 = Collagenase 3 (Homo sapiens, UniProt P45452); assay: Inhibition of Matrix metalloprotease-13 (MMP-13); summary of the method: as §1
Mus musculus [7] = assay: Compound was tested for anti TNF-alpha activity using LPS mouse model at 5 mg/kg p.o.; format: functional; conditions: route oral
Caco-2 [8] = assay: Permeability action in Caco-2 cell; format: functional, Homo sapiens

Chain of Disintegrin and metalloproteinase domain-containing protein 17 (Sus scrofa, UniProt O77636) (O77636 whole entry, the tested form may be a part): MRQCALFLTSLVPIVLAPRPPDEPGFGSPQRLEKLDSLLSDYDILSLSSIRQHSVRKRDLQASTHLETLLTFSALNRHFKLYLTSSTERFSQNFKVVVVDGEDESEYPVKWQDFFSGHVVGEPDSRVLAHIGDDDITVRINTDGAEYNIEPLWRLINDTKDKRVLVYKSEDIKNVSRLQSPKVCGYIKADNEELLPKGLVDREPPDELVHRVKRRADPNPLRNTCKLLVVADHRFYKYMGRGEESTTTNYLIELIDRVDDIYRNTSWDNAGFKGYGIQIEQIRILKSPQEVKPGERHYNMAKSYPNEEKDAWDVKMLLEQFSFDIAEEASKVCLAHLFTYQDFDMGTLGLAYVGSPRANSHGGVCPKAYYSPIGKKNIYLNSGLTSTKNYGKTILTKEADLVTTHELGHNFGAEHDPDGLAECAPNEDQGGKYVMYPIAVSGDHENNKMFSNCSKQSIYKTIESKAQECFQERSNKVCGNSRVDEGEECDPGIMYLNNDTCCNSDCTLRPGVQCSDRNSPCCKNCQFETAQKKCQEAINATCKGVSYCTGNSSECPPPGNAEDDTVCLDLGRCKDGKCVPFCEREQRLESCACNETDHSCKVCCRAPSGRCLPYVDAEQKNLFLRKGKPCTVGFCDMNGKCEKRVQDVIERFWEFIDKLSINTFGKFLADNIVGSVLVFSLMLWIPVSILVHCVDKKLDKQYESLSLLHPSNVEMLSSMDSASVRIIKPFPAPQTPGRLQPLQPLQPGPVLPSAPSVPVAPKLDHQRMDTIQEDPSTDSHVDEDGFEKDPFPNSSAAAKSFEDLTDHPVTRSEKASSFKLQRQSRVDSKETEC

Compound	Ki [3]	Ki [4]	Ki (Interstitial collagenase)	IC50 [6]	Ki (Collagenase 3)	Caco-2 Papp (Caco-2 [1])	IC50 [2]	inhibition in vivo at 10 mg/kg (Mus musculus [5])	ED50 (Mus musculus [5])	inhibition in vivo at 5 mg/kg (Mus musculus [7])	Caco-2 Papp (Caco-2 [8])
CONC(=O)[C@H]1CCCN(C)[C@@H]1C(=O)Nc1ccc(OCc2cc(C)nc3ccccc23)cc1	> 2100 nM	> 3300 nM	> 4900 nM	20 nM		2.1 ×10⁻⁶ cm/s	6.2 nM	> 50%	3 mg/kg		
Cc1cc(COc2ccc(S(=O)(=O)CC3(CC(=O)NO)CCCN(CC(C)C)C3)cc2)c2ccccc2n1 (stereo unspecified)	> 2100 nM	> 3300 nM	> 4900 nM	2500 nM	> 5000 nM	0.7 ×10⁻⁶ cm/s	3.3 nM			25%	
C=CCN1CCC(C(=O)NO)C(CS(=O)(=O)c2ccc(OCc3cc(C)nc4ccccc34)cc2)C1 (stereo unspecified)	> 2100 nM	> 3300 nM	> 4900 nM	160 nM	503 nM	0.97 ×10⁻⁶ cm/s	1.8 nM	25%			
Cc1cc(COc2ccc(S(=O)(=O)CC3NCCC3C(=O)NO)cc2)c2ccccc2n1 (stereo unspecified)	> 2100 nM	> 3300 nM	> 4900 nM	83 nM	955 nM	0.1 ×10⁻⁶ cm/s	< 1 nM	20%			
Cc1cc(COc2ccc(S(=O)(=O)CC3(CC(=O)NO)CCC3)cc2)c2ccccc2n1	> 2100 nM	2570 nM	> 4900 nM	223 nM	753 nM	4.9 ×10⁻⁶ cm/s	< 1 nM			86%	
Cc1cc(COc2ccc(S(=O)(=O)CC3(CC(=O)NO)CCCN(C)C3)cc2)c2ccccc2n1 (stereo unspecified)	> 2100 nM	> 3300 nM	> 4900 nM	208 nM	3870 nM	0.2 ×10⁻⁶ cm/s	3.6 nM			49%	
Cc1cc(COc2ccc(S(=O)(=O)CC3CNCCC3C(=O)NO)cc2)c2ccccc2n1 (stereo unspecified)	> 2100 nM	> 3300 nM	> 4900 nM	250 nM	> 5000 nM		1 nM				0.1 ×10⁻⁶ cm/s

Continued, in another order:

Ki [3]	Ki [4]	Ki (Interstitial collagenase)	IC50 [6]	Ki (Collagenase 3)	Compound	Caco-2 Papp (Caco-2 [1])	IC50 [2]	inhibition in vivo at 10 mg/kg (Mus musculus [5])	ED50 (Mus musculus [5])	inhibition in vivo at 5 mg/kg (Mus musculus [7])	Caco-2 Papp (Caco-2 [8])
> 2100 nM	> 3300 nM	> 4900 nM	230 nM	> 5000 nM	Cc1cc(COc2ccc(S(=O)(=O)CC3CN(C(C)C)CCC3C(=O)NO)cc2)c2ccccc2n1 (stereo unspecified)	0.1 ×10⁻⁶ cm/s	1.5 nM	38%			
> 2100 nM	> 3300 nM	> 4900 nM	180 nM	1710 nM	Cc1cc(COc2ccc(S(=O)(=O)CC3C(C(=O)NO)CCN3C)cc2)c2ccccc2n1 (stereo unspecified)	1 ×10⁻⁶ cm/s	< 1 nM	50%	2.5 mg/kg		
> 2100 nM	> 3300 nM	> 4900 nM	1070 nM	> 5000 nM	CCC(C)N1CCC(C(=O)NO)C(CS(=O)(=O)c2ccc(OCc3cc(C)nc4ccccc34)cc2)C1 (stereo unspecified)	1.8 ×10⁻⁶ cm/s	< 1 nM	33%			
> 2100 nM	> 3300 nM	> 4900 nM	900 nM	> 5000 nM	CCCCN1CCC(C(=O)NO)C(CS(=O)(=O)c2ccc(OCc3cc(C)nc4ccccc34)cc2)C1 (stereo unspecified)	1.6 ×10⁻⁶ cm/s	< 1 nM	35%			
> 2100 nM	> 3300 nM	> 4900 nM	180 nM	377 nM	C#CN1CCC(C(=O)NO)C(CS(=O)(=O)c2ccc(OCc3cc(C)nc4ccccc34)cc2)C1 (stereo unspecified)	1.3 ×10⁻⁶ cm/s	1 nM	24%			
